One series has as its target CYP2C9 (Homo sapiens, UniProt P11712). Nature of the series: Inhibition of human CYP2C9 expressed in baculovirus-infected insect cells at 10 uM using Luciferin-H as substrate in presence of NADPH by P450-Glo luminescence assay relative to control. The note with it: probe Luciferin-H.
Series [1] concerns Trypanosoma brucei brucei. Nature of the series: Anti-parasitic activity against bloodstream form of Trypanosoma brucei brucei Lister 427 at 10 uM after 72 hrs by resazurin-based assay relative to control. It counts as functional. The note with it: Lister 427, 72 h. The procedure, abridged:
(§1)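 Bloodstream-form T. brucei, modified resazurin-based viability assay. EC50 is the arithmetic mean of at least two independent determinations, each run in triplicate.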
(Alamar Blue is a resazurin reagent that responds to reducing activity.)

The target of the next series is Aurora kinase B (Homo sapiens, UniProt Q96GD4). In words: Inhibition of N-terminal-GST-tagged recombinant full length human Aurora B expressed in baculovirus infected Sf9 cells at 10 uM using native Swine Myelin Basic Protein as substrate measured after 60 mins by ADP-Glo assay relative to control. The note with it: probe native Swine Myelin Basic Protein. The procedure, abridged: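 Aurora B kinase activity measured by ADP-Glo, which detects ADP formed through a coupled luciferase luminescence read-out.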

Series [2] in a line: Lipophilicity, log P of the compound. It counts as physicochemical. The note with it: octanol/water.
The target of a further series is CYP2C19 (Homo sapiens, UniProt P33261). Nature of the series: Inhibition of human CYP2C19 expressed in baculovirus-infected insect cells at 10 uM using Luciferin-H EGE as substrate in presence of NADPH by P450-Glo luminescence assay relative to control. It counts as ADME. The note with it: probe Luciferin-H EGE. The procedure, abridged: (§2)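 CYP enzymes as microsomal preparations from baculovirus-infected insect cells, run on the P450-Glo luminogenic substrate platform. A fall in light output indicates inhibition.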

Another series has as its system 786-0. Nature of the series: Mitochondrial toxicity in human 786-O cells at 10 uM by mitotracker red chloromethyl-Xrosamine staining based-uptake method relative to control. Type of series: cell-based. The note with it: 786-0, 10 µM. The gist of the method:
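786-O renal carcinoma cells kept in RPMI-1640 with 2 mM glutamine, 10% v/v FCS, streptomycin 100 µg/ml and penicillin G 100 U/ml. Mitochondrial toxicity monitored by MitoTracker Red CMXRos uptake with high-content imaging.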

The next series addresses T1, CYP1A2 (Homo sapiens, UniProt P05177).
T1 sequence (P05177 whole entry): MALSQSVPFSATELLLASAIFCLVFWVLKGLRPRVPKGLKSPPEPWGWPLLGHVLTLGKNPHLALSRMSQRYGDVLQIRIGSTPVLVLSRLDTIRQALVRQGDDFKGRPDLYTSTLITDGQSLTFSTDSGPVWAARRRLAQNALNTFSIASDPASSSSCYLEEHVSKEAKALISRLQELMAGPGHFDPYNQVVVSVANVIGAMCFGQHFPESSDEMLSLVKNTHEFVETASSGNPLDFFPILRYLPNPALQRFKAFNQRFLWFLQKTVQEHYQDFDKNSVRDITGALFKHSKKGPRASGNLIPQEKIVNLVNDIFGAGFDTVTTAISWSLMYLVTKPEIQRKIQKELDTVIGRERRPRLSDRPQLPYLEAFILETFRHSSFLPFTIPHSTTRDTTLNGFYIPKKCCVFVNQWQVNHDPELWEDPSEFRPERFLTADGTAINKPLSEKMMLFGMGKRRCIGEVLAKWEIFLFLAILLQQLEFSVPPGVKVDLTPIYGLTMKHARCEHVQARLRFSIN
Nature of the series: Inhibition of human CYP1A2 expressed in baculovirus-infected insect cells at 10 uM using Luciferin-1A2 as substrate in presence of NADPH by P450-Glo luminescence assay relative to control. It counts as ADME. The note with it: probe Luciferin-1A2. The procedure, abridged:
as §2

A further series concerns the target hERG (KCNH2) (Homo sapiens, UniProt Q12809). Nature of the series: Inhibition of human ERG at 10 uM by Tracer Red dye based fluorescence polarization assay relative to control. The note with it: probe Tracer Red dye. For orientation: Fluorescence polarisation rises when a labelled molecule tumbles more slowly, as on binding a larger partner.
A short description of series [3]: Selectivity index, ratio of CC50 for human THP1 cells to EC50 for anti-parasitic activity against bloodstream form of Trypanosoma brucei brucei Lister 427. Type of series: toxicity. The note with it: THP-1 cells, read-out: Ratio CC50/EC50. The procedure, abridged: (§3)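 SI = CC50 in PMA-differentiated THP-1 macrophages (MTT) divided by the antiparasitic EC50.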

A further series deals with CYP3A4 (Homo sapiens, UniProt P08684). Nature of the series: Inhibition of human CYP3A4 expressed in baculovirus-infected insect cells at 10 uM using Luciferin-PFBE as substrate in presence of NADPH by P450-Glo luminescence assay relative to control. Type of series: ADME. The conditions noted are these: probe Luciferin-PFBE.
Series [4] can be described thus: Cytotoxicity against human […] cells assessed as cell growth at 10 uM by Cell titer-Glo assay relative to control. It counts as cell-based. The note with it: WI-38 cells, read-out: Activity. The procedure, abridged:
(§4)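 A549 and WI-38 cells grown in DMEM with 10% v/v FCS, streptomycin 100 µg/ml and penicillin G 100 U/ml. Cell number read as cellular ATP by CellTiter-Glo luminescence. Growth 60–100% scored non-cytotoxic, 0–60% cytostatic, below 0 cytotoxic.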
On the technique in general: ATP-based viability assays read luminescence as a measure of living cells.

Series [5] can be described thus: Cytotoxicity against human THP1 cells by MTT assay. Type of series: cell-based. The note with it: THP-1 cells. The procedure, abridged:
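THP-1 cells differentiated to macrophages with PMA, viability read by colorimetric MTT. CC50 and NOAEL are the arithmetic mean of at least two independent determinations, each run in triplicate.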

A short description of series [6]: Cytotoxicity against human A549 cells assessed as cell growth at 10 uM by Cell titer-Glo assay relative to control. Type of series: cell-based. The conditions noted are these: read-out: Activity. The gist of the method:
as §4

The next series deals with CYP2D6 (Homo sapiens, UniProt P10635). In words: Inhibition of human CYP2D6 expressed in baculovirus-infected insect cells at 10 uM using Luciferin-ME EGE as substrate in presence of NADPH by P450-Glo luminescence assay relative to control. It counts as ADME. The note with it: probe Luciferin-ME EGE. The procedure, abridged:
as §2

Series [7] relates to Trypanosoma brucei brucei. Nature of the series: Anti-parasitic activity against bloodstream form of Trypanosoma brucei brucei Lister 427 after 72 hrs by resazurin-based assay. It counts as functional. The conditions noted are these: Lister 427, 72 h. The procedure, abridged:
as §1

In series [8] the test system is Trypanosoma cruzi. Nature of the series: Anti-parasitic activity against Trypanosoma cruzi Y promastigotes infected in HG39 cells at 10 uM by qPCR analysis relative to control. Type of series: functional, cell-based. The conditions noted are these: in the assay text read “trypomastigotes” for “promastigotes”. The procedure, abridged:
(§5)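 Confluent HG39 cells (3 x 10^6 per well) infected at a 1:1 ratio with blood-derived T. cruzi Y strain trypomastigotes. Growth inhibition was read as parasite gDNA by TaqMan probe-based quantitative real-time PCR.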

The test system of series [9] is Trypanosoma cruzi. In words: Anti-parasitic activity against Trypanosoma cruzi Y promastigotes infected in HG39 cells by qPCR analysis. It counts as functional, cell-based. The note with it: in the assay text read “trypomastigotes” for “promastigotes”. The procedure, abridged: as §5
Series [10] has as its system Leishmania infantum. In words: Anti-parasitic activity against Leishmania infantum amastigotes infected in human THP1 cells at 50 uM after 5 days by Giemsa staining based assay relative to control. It counts as functional, cell-based. The conditions noted are these: THP-1, 120 h. The gist of the method: (§6)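 Intracellular L. infantum amastigotes in host cells, imaged by high-content automated imaging. Host cell number, infected cells and parasites per infected cell were counted. Infection Ratio = infected cells / total cells.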

Series [11] deals with Leishmania infantum. Nature of the series: Anti-parasitic activity against Leishmania infantum amastigotes infected in human THP1 cells after 5 days by Giemsa staining based assay. Type of series: functional, cell-based. The note with it: THP-1, 120 h. The procedure, abridged: as §6
Series [12] is described as follows: Selectivity index, ratio of CC50 for human THP1 cells to EC50 for anti-parasitic activity against Leishmania infantum amastigotes infected in human THP1 cells. It counts as toxicity, cell-based. The note with it: THP-1 cells, read-out: Ratio CC50/EC50. The gist of the method: as §3
In a further series the test system is Trypanosoma brucei. Nature of the series: Anti-parasitic activity against Trypanosoma brucei 427. It counts as functional.

SMILES strings stand for the structures.

For orientation: inhibition means the change of the read-out against control, counted positive when it falls. As a reminder, the logP is a log measure of how a compound divides between an organic and an aqueous phase. For orientation: CC50 means the concentration that lowers cell viability or growth by half. Low readings indicate greater toxicity to the cells, high ones lower toxicity to the cells. The EC50 is the concentration giving half of the maximal effect. The low end stands for a more potent agent, the high end for a less potent agent.

Sequence of CYP2D6 (P10635 whole entry): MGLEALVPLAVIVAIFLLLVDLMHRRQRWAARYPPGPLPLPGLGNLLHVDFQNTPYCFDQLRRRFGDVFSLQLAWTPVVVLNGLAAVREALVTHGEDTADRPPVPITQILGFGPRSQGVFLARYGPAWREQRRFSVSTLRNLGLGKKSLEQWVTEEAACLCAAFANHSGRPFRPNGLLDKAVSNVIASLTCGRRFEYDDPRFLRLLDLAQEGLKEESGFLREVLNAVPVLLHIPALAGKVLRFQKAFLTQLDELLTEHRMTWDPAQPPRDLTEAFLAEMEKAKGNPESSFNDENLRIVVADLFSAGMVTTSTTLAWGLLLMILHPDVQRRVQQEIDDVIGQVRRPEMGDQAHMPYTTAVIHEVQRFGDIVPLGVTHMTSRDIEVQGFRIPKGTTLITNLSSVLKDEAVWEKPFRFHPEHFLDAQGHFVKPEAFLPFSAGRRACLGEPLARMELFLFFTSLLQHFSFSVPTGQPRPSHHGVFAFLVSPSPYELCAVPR
Sequence of CYP2C9 (P11712 whole entry): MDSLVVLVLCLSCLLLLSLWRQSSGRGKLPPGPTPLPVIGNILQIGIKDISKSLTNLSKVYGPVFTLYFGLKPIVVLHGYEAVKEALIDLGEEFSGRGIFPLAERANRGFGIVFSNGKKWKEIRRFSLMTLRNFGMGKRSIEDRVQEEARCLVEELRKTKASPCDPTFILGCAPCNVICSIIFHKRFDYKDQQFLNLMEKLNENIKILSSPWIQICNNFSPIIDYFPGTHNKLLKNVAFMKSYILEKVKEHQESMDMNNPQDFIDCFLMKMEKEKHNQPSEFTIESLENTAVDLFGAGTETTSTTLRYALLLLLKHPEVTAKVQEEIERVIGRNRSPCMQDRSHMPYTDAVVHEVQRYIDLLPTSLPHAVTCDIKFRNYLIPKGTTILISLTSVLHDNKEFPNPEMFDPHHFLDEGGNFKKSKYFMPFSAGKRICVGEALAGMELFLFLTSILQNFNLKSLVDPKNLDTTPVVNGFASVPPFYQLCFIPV
Sequence of Aurora kinase B (Q96GD4 whole entry): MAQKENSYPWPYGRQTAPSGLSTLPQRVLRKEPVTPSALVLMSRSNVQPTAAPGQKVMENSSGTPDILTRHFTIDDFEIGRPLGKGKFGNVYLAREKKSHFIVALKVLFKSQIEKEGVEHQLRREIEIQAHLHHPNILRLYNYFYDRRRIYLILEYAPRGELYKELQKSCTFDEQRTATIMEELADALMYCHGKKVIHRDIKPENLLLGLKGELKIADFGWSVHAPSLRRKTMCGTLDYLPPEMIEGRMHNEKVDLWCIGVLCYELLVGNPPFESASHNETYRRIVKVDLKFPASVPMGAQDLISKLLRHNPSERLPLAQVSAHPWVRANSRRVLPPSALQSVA
Sequence of CYP2C19 (P33261 whole entry): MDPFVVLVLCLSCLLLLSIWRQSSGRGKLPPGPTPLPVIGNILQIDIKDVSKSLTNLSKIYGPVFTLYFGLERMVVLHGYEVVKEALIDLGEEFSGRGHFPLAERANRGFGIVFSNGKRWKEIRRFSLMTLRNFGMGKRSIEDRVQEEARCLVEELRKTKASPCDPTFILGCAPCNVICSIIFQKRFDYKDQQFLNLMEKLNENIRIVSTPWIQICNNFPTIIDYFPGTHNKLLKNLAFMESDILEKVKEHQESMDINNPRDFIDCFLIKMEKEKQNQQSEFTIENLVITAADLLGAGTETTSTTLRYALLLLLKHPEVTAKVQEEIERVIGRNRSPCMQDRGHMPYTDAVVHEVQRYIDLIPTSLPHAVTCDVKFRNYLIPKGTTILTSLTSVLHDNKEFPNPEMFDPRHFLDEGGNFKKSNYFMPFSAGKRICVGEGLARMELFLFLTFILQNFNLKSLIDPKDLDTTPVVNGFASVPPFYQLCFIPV
Sequence of CYP3A4 (P08684 whole entry): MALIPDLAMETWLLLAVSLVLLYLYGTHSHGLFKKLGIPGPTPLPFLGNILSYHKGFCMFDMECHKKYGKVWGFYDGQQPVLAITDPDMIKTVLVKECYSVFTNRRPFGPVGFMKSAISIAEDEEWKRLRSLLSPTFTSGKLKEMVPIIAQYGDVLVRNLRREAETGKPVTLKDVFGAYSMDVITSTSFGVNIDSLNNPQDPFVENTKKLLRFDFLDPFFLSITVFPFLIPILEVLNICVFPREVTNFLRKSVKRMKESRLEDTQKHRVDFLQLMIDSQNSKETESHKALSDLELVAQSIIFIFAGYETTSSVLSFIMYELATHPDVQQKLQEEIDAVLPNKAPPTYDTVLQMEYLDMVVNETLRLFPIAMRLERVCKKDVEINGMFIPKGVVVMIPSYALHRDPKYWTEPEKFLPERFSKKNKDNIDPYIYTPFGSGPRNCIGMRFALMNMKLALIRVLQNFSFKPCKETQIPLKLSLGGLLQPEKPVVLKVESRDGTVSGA
Sequence of hERG (KCNH2) (Q12809 whole entry): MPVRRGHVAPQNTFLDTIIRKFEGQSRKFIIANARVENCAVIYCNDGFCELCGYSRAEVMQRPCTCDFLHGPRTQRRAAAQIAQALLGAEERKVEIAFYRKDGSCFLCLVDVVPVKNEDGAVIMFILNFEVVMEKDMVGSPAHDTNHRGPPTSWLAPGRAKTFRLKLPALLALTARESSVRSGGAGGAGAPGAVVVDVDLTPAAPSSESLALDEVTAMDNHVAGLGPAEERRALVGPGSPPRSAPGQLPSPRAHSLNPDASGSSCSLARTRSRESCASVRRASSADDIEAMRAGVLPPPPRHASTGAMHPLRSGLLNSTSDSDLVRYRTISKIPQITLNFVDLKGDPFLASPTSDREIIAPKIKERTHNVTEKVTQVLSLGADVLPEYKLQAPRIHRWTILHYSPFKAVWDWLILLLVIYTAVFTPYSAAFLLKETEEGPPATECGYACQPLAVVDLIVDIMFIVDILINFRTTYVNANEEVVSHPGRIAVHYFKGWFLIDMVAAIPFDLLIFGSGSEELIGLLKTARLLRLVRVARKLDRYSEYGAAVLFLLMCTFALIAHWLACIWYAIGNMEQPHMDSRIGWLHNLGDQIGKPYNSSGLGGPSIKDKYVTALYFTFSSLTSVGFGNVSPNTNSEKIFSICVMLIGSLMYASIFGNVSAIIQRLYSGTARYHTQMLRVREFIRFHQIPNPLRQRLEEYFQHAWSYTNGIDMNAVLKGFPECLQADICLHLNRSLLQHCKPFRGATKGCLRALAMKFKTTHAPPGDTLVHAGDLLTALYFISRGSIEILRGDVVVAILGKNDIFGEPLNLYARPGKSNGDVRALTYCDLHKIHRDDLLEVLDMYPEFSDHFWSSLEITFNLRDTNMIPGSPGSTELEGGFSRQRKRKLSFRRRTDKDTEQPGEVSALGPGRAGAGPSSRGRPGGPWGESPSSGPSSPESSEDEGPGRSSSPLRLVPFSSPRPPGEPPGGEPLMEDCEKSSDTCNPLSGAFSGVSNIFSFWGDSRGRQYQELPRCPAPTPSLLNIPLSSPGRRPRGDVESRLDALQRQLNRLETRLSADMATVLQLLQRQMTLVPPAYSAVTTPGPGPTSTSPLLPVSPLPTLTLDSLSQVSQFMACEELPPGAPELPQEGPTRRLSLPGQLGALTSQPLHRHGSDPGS

`COc1ccc(O)c(C(=O)/C=C/c2c(OC)cccc2OC)c1`: the inhibition at 10 µM at CYP2C9 was 36.9%; in series [1], 86%; at CYP2C19, 61.1%; on CYP1A2 it was 41.7%; at hERG (KCNH2), -7.1%; on CYP3A4, 15.3%. Also, the inhibition at 10 µM on CYP2D6 turned out to be 11.7%; in the series with Trypanosoma cruzi [8] it was 52%. For the same compound, the inhibition at 1 h, 10 µM on Aurora kinase B stood at 104%. The same compound returned a logP in series [2] of 3.52. Besides, the Activity with 786-0 came out at 14.6%. The selectivity ratio in series [3] is at least 12. Also, the results for the viability at 10 µM in series [4] and in series [6] were 14.6% and 103%, respectively. For the same compound, the CC50 in [5] was over 25 µM. The half-maximal effective concentration (EC50) in series [7] was 2.1 µM; in the series on Trypanosoma cruzi [9], under 10 µM.

On to `COc1cc(O)c(C(=O)/C=C/c2cc(OC)c(OC)c(OC)c2)cc1OC`, for which the inhibition at 10 µM is 27% on CYP2C9; 91% in [1]; 75.7% on CYP2C19; -3.1% on CYP1A2; 7.1% at hERG (KCNH2); 18.7% on CYP3A4. Also, the results for the inhibition at 10 µM at CYP2D6 and in the series on Trypanosoma cruzi [8] were -24.9% and 0%, respectively. In addition, in the series with Leishmania infantum [10], the inhibition at 50 µM came out at 88%. Further, the results for the EC50 (in the series on Leishmania infantum [11]; in [7]) were 22.2 µM and 7.4 µM, respectively. The inhibition at 1 h, 10 µM on Aurora kinase B is -4.2%. The compound further came in with a logP in series [2] of 3.5. For the same compound, the Activity with 786-0 came to 10%. In addition, the selectivity ratio in series [12] was over 2; in [3], at least 3. The viability at 10 µM was 88.5% in series [4] and 115% in series [6]. Besides, the CC50 in [5] is over 25 µM.

Consider `COc1cc(O)c(C(=O)/C=C/c2ccccc2)c(OC)c1` [FLAVOKAWAIN B], for which, in series [2], the log partition coefficient (logP) was determined as 3.9. This compound gave an EC50 in the series with Trypanosoma brucei of 6.2 µM.

Regarding `COc1ccc(C(=O)/C=C/c2ccc(OC)c(OC)c2)c(O)c1`, the inhibition at 10 µM at CYP2C9 is 10.7%; in [1], 10%; on CYP2C19, 50%; on CYP1A2 it was 36.2%; against hERG (KCNH2), 3.5%; on CYP3A4 it was 2.4%. The inhibition at 10 µM at CYP2D6 came to 92.7%; in the series on Trypanosoma cruzi [8] it was 48%. Moreover, the inhibition at 50 µM in the series on Leishmania infantum [10] was determined as 10%. For the same compound, the inhibition at 1 h, 10 µM at Aurora kinase B was -10.4%. Moreover, the logP in [2] stood at 3.53. Besides, the Activity in the series on 786-0 is -5.8%. Moreover, the figures for the viability at 10 µM in series [4] and in series [6] were 128% and 98.8%, respectively. In addition, in series [5], the CC50 was over 100 µM. In the series with Trypanosoma cruzi [9], the EC50 is under 10 µM.

The values are drawn from ChEMBL document CHEMBL3997782, “Methoxylated 2'-hydroxychalcones as antiparasitic hit compounds” (Eur J Med Chem, 2017).
